Measured values taken from ChEMBL document CHEMBL1147605, “Syntheses and biological evaluation of new fluoroquinolone antibacterials containing chiral oxiimino pyrrolidine” (Bioorg Med Chem Lett, 2004).
Converted amounts (≈) assume the structure as drawn.

Columns and labels:
[1] = test system: Staphylococcus aureus; experiment: In vitro antibacterial activity against the Ofloxacin Resistant Staphylococcus aureus 293; format: functional
How it was run: (§1)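 MICs by agar dilution following National Committee for Clinical Laboratory Standards recommendations; all strains obtained from Hoechst.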

[2] = test system: Staphylococcus aureus; experiment: In vitro antibacterial activity against the Methicillin-Resistant Staphylococcus aureus (MRSA) 690 E; format: functional; how it was run: as §1
[3] = test system: Staphylococcus aureus; experiment: In vitro antibacterial activity against the Methicillin-Resistant Staphylococcus aureus (MRSA) 705 E; format: functional; how it was run: as §1
[4] = test system: Streptococcus pyogenes; experiment: In vitro antibacterial activity against the Streptococcus pyogenes 77A; format: functional
[5] = test system: Staphylococcus aureus; experiment: In vitro antibacterial activity against the Methicillin-Resistant Staphylococcus aureus (MRSA) 697 E; format: functional; how it was run: as §1
[6] = test system: Staphylococcus aureus; experiment: In vitro antibacterial activity against the Ofloxacin Resistant Staphylococcus aureus 179; format: functional; how it was run: as §1
[7] = test system: Staphylococcus aureus; experiment: In vitro antibacterial activity against the Ofloxacin Resistant Staphylococcus aureus 303; format: functional; how it was run: as §1
[8] = test system: Staphylococcus epidermidis; experiment: In vitro antibacterial activity against the Ofloxacin Resistant Staphylococcus epidermidis 319; format: functional; how it was run: as §1
[9] = test system: Escherichia coli; experiment: In vitro antibacterial activity against the Escherichia coli 078; format: functional
[10] = test system: Enterococcus sp.; experiment: In vitro antibacterial activity against the Ofloxacin Resistant Enterococcus knothe 101; format: functional; how it was run: as §1
[11] = test system: Enterobacter cloacae; experiment: In vitro antibacterial activity against the Enterobacter cloacae 1321 E; format: functional
[12] = Time for maximum plasma concentration reached by compound was determined in rats at 50 mg/kg dose; format: ADME, organism-based; design: dose 50 mg/kg; conditions: rat
How it was run: (§2)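 Pharmacokinetics were measured in SD rats given 50mg/kg, reporting Cmax, Tmax, T1/2 and AUC.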

[13] = test system: Pseudomonas aeruginosa; experiment: In vitro antibacterial activity against the Ofloxacin Resistant Pseudomonas aeruginosa 279II; format: functional; how it was run: as §1
[14] = test system: Pseudomonas aeruginosa; experiment: In vitro antibacterial activity against the Pseudomonas aeruginosa 1771M; format: functional
[15] = test system: Staphylococcus aureus; experiment: In vitro antibacterial activity against the Methicillin-Resistant Staphylococcus aureus (MRSA) 707 E; format: functional; how it was run: as §1
[16] = test system: Salmonella typhimurium; experiment: In vitro antibacterial activity against the Salmonella Typhimurium; format: functional, Salmonella enterica subsp. enterica serovar Typhimurium; conditions: Salmonella enterica
[17] = test system: Staphylococcus aureus; experiment: In vitro antibacterial activity against the Staphylococcus aureus 285; format: functional
[18] = test system: Staphylococcus epidermidis; experiment: In vitro antibacterial activity against the Ofloxacin Resistant Staphylococcus epidermidis 291; format: functional; how it was run: as §1
[19] = Maximum plasma concentration reached by compound was determined in rats at 50 mg/kg dose; format: ADME, organism-based; design: dose 50 mg/kg; conditions: rat; how it was run: as §2
[20] = test system: Streptococcus pyogenes; experiment: In vitro antibacterial activity against the Streptococcus pyogenes 308A; format: functional
[21] = Plasma concentration for the compound was determined in rats at 50 mg/kg dose; format: ADME, organism-based; design: dose 50 mg/kg; conditions: rat; how it was run: as §2
[22] = test system: Escherichia coli; experiment: In vitro antibacterial activity against the Escherichia coli DC 2; format: functional
[23] = test system: V79-4; experiment: Cytotoxicity was determined for the compound in V79-4 cell line; format: functional, cell-based; conditions: Cricetulus griseus
[24] = test system: Staphylococcus aureus; experiment: In vitro antibacterial activity against the Methicillin-Resistant Staphylococcus aureus (MRSA) 692 E; format: functional; how it was run: as §1
[25] = test system: HepG2; experiment: Cytotoxicity was determined for the compound in HepG2 cell line; format: functional, cell-based; conditions: Homo sapiens
[26] = test system: Pseudomonas aeruginosa; experiment: In vitro antibacterial activity against the Pseudomonas aeruginosa 1592E; format: functional
[27] = test system: Staphylococcus aureus; experiment: In vitro antibacterial activity against the Staphylococcus aureus SG511; format: functional
[28] = test system: Klebsiella; experiment: In vitro antibacterial activity against the Ofloxacin Resistant Klebsiella species 30-92; format: functional; how it was run: as §1
[29] = test system: Staphylococcus aureus; experiment: In vitro antibacterial activity against the Methicillin-Resistant Staphylococcus aureus (MRSA) 701 E; format: functional; how it was run: as §1
[30] = Half-life period for the compound was determined in rats at 50 mg/kg dose; format: ADME, organism-based; design: dose 50 mg/kg; conditions: rat, in vivo

CO/N=C1\CN(c2nc3c(cc2F)c(=O)c(C(=O)O)cn3C2CC2)CC1CN (stereo not given) [GEMIFLOXACIN]
MIC [1]: 0.781 µg/mL (≈ 2.01 µM) | MIC [2]: 0.098 µg/mL (≈ 0.252 µM) | MIC [3]: 0.098 µg/mL (≈ 0.252 µM) | MIC [4]: 0.025 µg/mL (≈ 0.0642 µM) | MIC [5]: 0.049 µg/mL (≈ 0.126 µM) | MIC [6]: 0.781 µg/mL (≈ 2.01 µM) | MIC [7]: 0.781 µg/mL (≈ 2.01 µM) | MIC [8]: 3.12 µg/mL (≈ 8.03 µM) | MIC [9]: 0.007 µg/mL (≈ 0.018 µM) | MIC [10]: 0.098 µg/mL (≈ 0.252 µM) | MIC [11]: 0.004 µg/mL (≈ 0.0103 µM) | Tmax [12]: 1 h | MIC [13]: 6.25 µg/mL (≈ 16.1 µM) | MIC [14]: 0.195 µg/mL (≈ 0.501 µM) | MIC [15]: 0.025 µg/mL (≈ 0.0642 µM) | MIC [16]: 0.004 µg/mL (≈ 0.0103 µM) | MIC [17]: 0.025 µg/mL (≈ 0.0642 µM) | MIC [18]: 1.56 µg/mL (≈ 4.01 µM) | Cmax [19]: 6630 ng/mL | MIC [20]: 0.195 µg/mL (≈ 0.501 µM) | AUC [21]: 25800 ng·h/mL | MIC [22]: 0.025 µg/mL (≈ 0.0642 µM) | IC50 [23]: 10.1 µg/mL (≈ 25.9 µM) | MIC [24]: 0.049 µg/mL (≈ 0.126 µM) | IC50 [25]: 13.5 µg/mL (≈ 34.6 µM) | MIC [26]: 0.391 µg/mL (≈ 1 µM) | MIC [27]: 0.013 µg/mL (≈ 0.0334 µM) | MIC [28]: 0.781 µg/mL (≈ 2.01 µM) | MIC [29]: 0.098 µg/mL (≈ 0.252 µM) | half-life [30]: 2.12 h

CO/N=C1\CN(c2nc3c(cc2F)c(=O)c(C(=O)O)cn3C2CC2)C[C@]1(C)CN.Cl
MIC [1]: 0.098 µg/mL | MIC [2]: < 0.002 µg/mL | MIC [3]: 0.004 µg/mL | MIC [4]: 0.013 µg/mL | MIC [5]: < 0.002 µg/mL | MIC [6]: 0.098 µg/mL | MIC [7]: 0.098 µg/mL | MIC [8]: 0.391 µg/mL | MIC [9]: 0.025 µg/mL | MIC [10]: 0.098 µg/mL | MIC [11]: 0.007 µg/mL | Tmax [12]: 2 h | MIC [13]: 6.25 µg/mL | MIC [14]: 0.781 µg/mL | MIC [15]: < 0.002 µg/mL | MIC [16]: 0.013 µg/mL | MIC [17]: 0.007 µg/mL | MIC [18]: 0.195 µg/mL | Cmax [19]: 9060 ng/mL | MIC [20]: 0.098 µg/mL | AUC [21]: 90800 ng·h/mL | MIC [22]: 0.049 µg/mL | IC50 [23]: 5.49 µg/mL | MIC [24]: < 0.002 µg/mL | IC50 [25]: 37.3 µg/mL | MIC [26]: 1.56 µg/mL | MIC [27]: 0.004 µg/mL | MIC [28]: 1.56 µg/mL | MIC [29]: < 0.002 µg/mL | half-life [30]: 4.5 h
